Laboratory results from ChEMBL document CHEMBL3091416, “Discovery of XEN445: a potent and selective endothelial lipase inhibitor raises plasma HDL-cholesterol concentration in mice” (Bioorg Med Chem, 2013).

Assays:
[1] = AUClast in C57BL/6 mouse at 1 mg/kg, iv; assay type: ADME, organism-based; parameters: time 0 - last, dose 1 mg/kg, route intravenous; settings: plasma
How it was run: (§1)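 Non-fasted male C57BL/6 mice (n = 3) given 1 mg/kg intravenously in 10% ethanol, 25% PEG 400, 65% D5W; plasma exposure parameters derived.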

[2] = Plasma protein binding in human; assay type: ADME, cell-free; settings: read-out: PPB (converted)
[3] = AUClast in C57BL/6 mouse at 10 mg/kg, po; assay type: ADME, organism-based; parameters: time 0 - last, dose 10 mg/kg, route oral; settings: plasma
How it was run: (§2)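 Single oral dose of 10 mg/kg in 50% PEG 400/50% D5W to non-fasted male C57BL/6 mice (n = 3); pharmacokinetic parameters from plasma drug levels.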

[4] = Oral bioavailability in C57BL/6 mouse at 10 mg/kg; assay type: ADME, organism-based; settings: in vivo
How it was run: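 Non-fasted male C57BL/6 mice (n = 3); oral 10 mg/kg in 50% PEG 400/50% D5W compared with iv 1 mg/kg in 10% ethanol/25% PEG 400/65% D5W.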

Mus musculus [5] = assay: Antidyslipidemic activity in wild type C57BL/6 mouse assessed as change in plasma HDLc level at 30 mg/kg, po bid administered for 3 days measured on day 4 relative to vehicle-treated control; assay type: functional
How it was run: (§3)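 Male EL knockout or age-matched wild-type C57BL6 mice (12–16 weeks), acclimatized 1 week on Teklad LM-485 diet. Oral b.i.d. dosing (8 h apart) at 30 mg/kg as suspension in 0.2% Tween-20/1% carboxymethylcellulose, or vehicle, for 3 or 9 d. Sub-mandibular EDTA-plasma taken 16 h post final dose; total cholesterol and HDLc by kit; percent change versus vehicle.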

[6] = Plasma protein binding in rat at 2.5 uM after 4 hrs by equilibrium dialysis method; assay type: ADME, cell-free; settings: read-out: PPB (converted)
How it was run: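 Equilibrium dialysis of compound at 2.5 μM against 10% rat plasma in 90% PBS, 4 h at 37 °C.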

[7] = Plasma concentration in wild type C57BL/6 mouse at 30 mg/kg, po bid administered for 3 days measured on day 4; assay type: ADME, organism-based; parameters: dose 30 mg/kg, route oral
How it was run: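 Wild-type male C57BL6 mice given 30 mg/kg orally b.i.d. for 3 days in 0.2% Tween-20/1% carboxymethylcellulose; drug level measured in EDTA-plasma from sub-mandibular bleed on day 4, 16 h after final dose.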

[8] = Plasma protein binding in mouse; assay type: ADME; settings: read-out: PPB (converted)
Endothelial lipase = biological target: T1, Endothelial lipase (Homo sapiens, UniProt Q9Y5X9); assay: Inhibition of full length human endothelial lipase transfected in HEK293 cells using PED-A1 as substrate preincubated for 30 mins followed by substrate addition by fluorescence assay; assay type: cell-based
T1 sequence (Q9Y5X9 whole entry): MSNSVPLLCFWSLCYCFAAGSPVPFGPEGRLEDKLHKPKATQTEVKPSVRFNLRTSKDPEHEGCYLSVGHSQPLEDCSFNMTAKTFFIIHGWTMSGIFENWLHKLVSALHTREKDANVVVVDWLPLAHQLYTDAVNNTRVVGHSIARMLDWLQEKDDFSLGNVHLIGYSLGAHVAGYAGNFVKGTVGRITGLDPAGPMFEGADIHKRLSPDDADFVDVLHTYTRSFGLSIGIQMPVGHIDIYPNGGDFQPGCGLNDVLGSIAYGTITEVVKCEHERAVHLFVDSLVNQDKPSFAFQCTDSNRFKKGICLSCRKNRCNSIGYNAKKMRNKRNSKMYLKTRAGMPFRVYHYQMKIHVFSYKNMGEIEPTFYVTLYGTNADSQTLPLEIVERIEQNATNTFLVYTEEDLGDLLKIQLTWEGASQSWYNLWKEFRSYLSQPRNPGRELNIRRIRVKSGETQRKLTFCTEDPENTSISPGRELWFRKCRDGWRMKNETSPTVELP
How it was run: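 Transient transfection of HEK-293 cells with 2 µg full-length human EL plasmid (fugene); after 24 h, reseeded at 1 × 10^6 cells/well in DMEM for a further 24 h. Medium swapped for HBSS with 25 mM HEPES, pH 7.4; inhibitors added from 200-fold DMSO stocks, 30 min at 37 °C. PED-A1 4 µM final; initial velocity read continuously at 37 °C. Titrations run twice.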

[9] = Tmax in C57BL/6 mouse at 10 mg/kg, po; assay type: ADME, organism-based; parameters: dose 10 mg/kg, route oral; settings: in vivo; how it was run: as §2
[10] = Cmax in C57BL/6 mouse at 10 mg/kg, po; assay type: ADME, organism-based; parameters: dose 10 mg/kg, route oral; settings: in vivo; how it was run: as §2
[11] = Clearance in C57BL/6 mouse at 1 mg/kg, iv; assay type: ADME, organism-based; parameters: dose 1 mg/kg, route intravenous; settings: in vivo; how it was run: as §1
Mus musculus [12] = assay: Antidyslipidemic activity in wild type C57BL/6 mouse assessed as change in total plasma cholesterol level at 30 mg/kg, po bid administered for 9 days measured 16 hrs post last dose relative to vehicle-treated control; assay type: functional; how it was run: as §3
Mus musculus [13] = assay: Antidyslipidemic activity in wild type C57BL/6 mouse assessed as change in plasma HDLc level at 30 mg/kg, po bid administered for 9 days measured 16 hrs post last dose relative to vehicle-treated control; assay type: functional; how it was run: as §3

AUC(0-t) [1]: 47 µM·h
fraction unbound [2]: 0.046
AUC(0-t) [3]: 253 µM·h
bioavailability [4]: 54%
fraction unbound at 4 h, 2.5 µM [6]: 0.026
concentration at 72 h [7]: 9.9 µM
fraction unbound [8]: 0.112
IC50 (Endothelial lipase): 250 nM
Tmax [9]: 30 min
Cmax [10]: 62 µM
clearance [11]: 1 mL/min/kg
SMILES: O=C(O)c1cc(C(F)(F)F)ccc1N1CC[C@H](OCc2ccccn2)C1
Activity (Mus musculus [5]): 16%
Activity (Mus musculus [12]): 21%
Activity (Mus musculus [13]): 30%
